Experimental data as given in ChEMBL document CHEMBL3763092, “Design and synthesis of pyrrolobenzodiazepine-gallic hybrid agents as p53-dependent and -independent apoptogenic signaling in melanoma cells” (Eur J Med Chem, 2016).
The source made the active and inactive calls. The calls are words filed in the database; no cut-off is given here.

What was measured:
A-375 [1] = test: Induction of apoptosis in human A375 cells expressing p53 wild type assessed as increase in p53 levels at 0.5 uM after 24 hrs by western blot analysis; assay type: functional, cell-based
How it was run: (§1)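 A375 cells were exposed to 0.5 µM for 24 h, and lysates were immunoblotted with specific antibodies (p53, Cdc25c, p-Chk1, Bcl-xL, PARP, caspase-3). GAPDH served as loading control. Three independent experiments.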

A-375 [2] = test: Induction of apoptosis in human A375 cells expressing p53 wild type assessed as decrease in Bcl-xl levels at 0.5 uM after 24 hrs by western blot analysis; assay type: functional, cell-based; how it was run: as §1
A-375 [3] = test: Induction of apoptosis in human A375 cells expressing p53 wild type assessed as increase in cleaved caspase-3 levels at 0.5 uM after 24 hrs by western blot analysis; assay type: functional, cell-based; how it was run: as §1
A-375 [4] = test: Induction of apoptosis in human A375 cells expressing p53 wild type assessed as increase in cleaved PARP levels at 0.5 uM after 24 hrs by western blot analysis; assay type: functional, cell-based; how it was run: as §1
A-375 [5] = test: Cytotoxicity against human A375 cells expressing p53 wild type assessed as cell viability at 1 uM after 24 hrs by MTT assay; assay type: functional; settings: A-375, 24 h, read-out: Activity
How it was run: (§2)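 Cells were exposed to compound at 1 µM for 24 h, then growth and viability were read by MTT assay. Media: A375 in DMEM; RPMI7951 and MCF-7 in MEM; A549 in RPMI1640; H1299 in DMEM-F12; all with 10% FCS and penicillin/streptomycin, at 37 °C and 5% CO2. Fibroblasts came from adult foreskin. DMSO stocks were 10 mM.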

[6] = Cytotoxicity against human RPMI7951 cells expressing p53 mutant assessed as cell viability at 1 uM after 24 hrs by MTT assay; assay type: functional; settings: RPMI-7951, 24 h, read-out: Activity; how it was run: as §2
MCF7 = test: Cytotoxicity against human MCF7 cells expressing p53 wild type assessed as cell viability at 1 uM after 24 hrs by MTT assay; assay type: functional; settings: MCF7, 24 h, read-out: Activity; how it was run: as §2
A549 = test: Cytotoxicity against human A549 cells assessed as cell viability at 1 uM after 24 hrs by MTT assay; assay type: functional; settings: A549, 24 h, read-out: Activity; how it was run: as §2
[7] = Cytotoxicity against p53 knockout human H1299 cells assessed as cell viability at 1 uM after 24 hrs by MTT assay; assay type: functional; settings: NCI-H1299, 24 h, read-out: Activity; how it was run: as §2
[8] = Cytotoxicity against human fibroblast cells expressing p53 wild type assessed as cell viability at 1 uM after 24 hrs by MTT assay; assay type: cell-based; settings: read-out: Activity; how it was run: as §2
A-375 [9] = test: Induction of reactive oxygen species generation in human A375 cells expressing p53 wild type assessed as increase in intracellular H2O2 level at 0.5 uM after 24 hrs by DCFH-DA staining based fluorescence analysis; assay type: functional, cell-based
How it was run: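 A375 cells were treated with 0.5 µM for 0, 12 and 24 h and stained with DCFH-DA to detect intracellular H2O2.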

A-375 [10] = test: Induction of DNA lesion in human A375 cells expressing p53 wild type assessed as increase in 8-oxoguanine expression at 0.5 uM after 24 hrs by immunohistochemical analysis; assay type: functional, cell-based
How it was run: (§3)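 A375 cells on coverslips (1 × 10^4) were treated with 0.5 µM for 24 h. Cells were fixed in 4% formaldehyde for 5 min at 4 °C, permeabilized with 0.5% Triton X-100, and blocked with 5% BSA at 37 °C for 45 min. Primary antibodies were applied for 1 h at RT: mouse anti-p-ATR and anti-p-ATM 1:1000, anti-8-oxoguanine 1:250, COX IV and cytochrome c 1:1000. Secondary antibodies (rhodamine for 8-oxoguanine) followed for 30 min. DAPI counterstain.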

A-375 [11] = test: Induction of DNA damage in human A375 cells expressing p53 wild type assessed as increase in ATR/ATM activation at 0.5 uM after 24 hrs by immuohistochemistry analysis; assay type: functional, cell-based; how it was run: as §3
A-375 [12] = test: Increase in Chk1 phosphorylation in human A375 cells expressing p53 wild type at 0.5 uM after 24 hrs by western blot analysis; assay type: functional, cell-based; how it was run: as §1
A-375 [13] = test: Decrease in Cdc25c level in human A375 cells expressing p53 wild type at 0.5 uM after 24 hrs by western blot analysis; assay type: functional, cell-based; how it was run: as §1
A-375 [14] = test: Effect on cell cycle distribution in human A375 cells expressing p53 wild type assessed as number of cells at S-phase at 0.5 uM after 24 hrs by FACS analysis (reference value: 13.8 %); assay type: functional
A-375 [15] = test: Effect on cell cycle distribution in human A375 cells expressing p53 wild type assessed as number of cells at G2/M phase at 0.5 uM after 24 hrs by FACS analysis (reference value: 12.1 %); assay type: functional
A-375 [16] = test: Effect on cell cycle distribution in human A375 cells expressing p53 wild type assessed as number of cells at G0/G1 phase at 0.5 uM after 24 hrs by FACS analysis Rvb = 74.1 %); assay type: functional
A-375 [17] = test: Effect on cell cycle distribution in human A375 cells expressing p53 wild type assessed as number of cells at subG1 phase at 0.5 uM after 24 hrs by FACS analysis (reference value: 1 %); assay type: functional
A-375 [18] = test: Induction of apoptosis in human A375 cells expressing p53 wild type assessed as increase in p53 mRNA level by RT- qPCR analysis; assay type: functional, cell-based; settings: TDE = time-dependent effect
How it was run: (§4)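 Quantitative real-time PCR on A375 cells over a time course, measuring p53, bax and bcl-xl mRNA normalized to GAPDH mRNA.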

A-375 [19] = test: Induction of apoptosis in human A375 cells expressing p53 wild type assessed as increase in bax mRNA level by RT- qPCR analysis; assay type: functional, cell-based; settings: TDE = time-dependent effect; how it was run: as §4
A-375 [20] = test: Induction of apoptosis in human A375 cells expressing p53 wild type assessed as decrease in bcl-xl mRNA level by RT- qPCR analysis; assay type: functional, cell-based; settings: TDE = time-dependent effect; how it was run: as §4
A-375 [21] = test: Induction of apoptosis in human A375 cells expressing p53 wild type assessed as decrease in mitochondrial membrane potential at 0.5 uM after 12 hrs by DiOC6 dye based flow cytometry; assay type: functional, cell-based
How it was run: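 A375 cells were treated with 0.5 µM for 0, 12 and 24 h, labeled with DiOC6 and analyzed by flow cytometry. Three independent experiments.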

A-375 [22] = test: Induction of apoptosis in human A375 cells expressing p53 wild type assessed as increase release of cytochrome c from mitochondria to cytosol at 0.5 uM after 24 hrs by immunofluorescence analysis; assay type: functional, cell-based; how it was run: as §3
A-375 [23] = test: Induction of apoptosis in human A375 cells expressing p53 wild type assessed as lysosomal H+ concentration at 0.5 uM after 24 and 48 hrs by flow cytometric analysis; assay type: functional, cell-based
How it was run: (§5)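 Cells were loaded with LysoTracker Green (75 nM) for 15 min at 37 °C before treatment with 0.5 µM for the indicated times. After washing, mean fluorescence was quantified by flow cytometry. For p53 knockdown, A375 cells (6 × 10^4/well, antibiotic-free DMEM) were transfected with 30 nM tp53 siRNA or non-target siRNA using Lipofectamine RNAiMAX and harvested at 24 h.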

A-375 [24] = test: Induction of apoptosis in human A375 cells transfected with siRNA p53 assessed as decrease in lysosomal H+ concentration at 0.5 uM after 24 and 48 hrs by flow cytometric analysis; assay type: functional, cell-based; how it was run: as §5
RPMI-7951 [25] = test: Induction of apoptosis in human RPMI7951 cells expressing p53 mutant assessed as decrease in lysosomal H+ concentration at 0.5 uM after 24 and 48 hrs by flow cytometric analysis; assay type: functional, cell-based; how it was run: as §5
RPMI-7951 [26] = test: Induction of apoptosis in human RPMI7951 cells expressing p53 mutant assessed as increased release of cathepsin D to cytosol at 0.5 uM by immunofluorescent staining analysis; assay type: functional, cell-based
How it was run: (§6)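 RPMI7951 cells on coverslips (1 × 10^4) were treated with 0.5 µM for 24 h. Immunofluorescence steps: fixation in 4% formaldehyde, permeabilization with 0.5% Triton X-100, blocking with 5% BSA. Primary antibodies: rabbit anti-cathepsin D and mouse anti-LAMP-1 at 1:500, cytochrome c and COX IV at 1:1000, 1 h at RT. Secondary antibodies for 30 min. DAPI counterstain.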

RPMI-7951 [27] = test: Induction of apoptosis in human RPMI7951 cells expressing p53 mutant assessed as increased release of cytochrome c to cytosol at 0.5 uM by immunofluorescent staining analysis; assay type: functional, cell-based; how it was run: as §6
RPMI-7951 [28] = test: Induction of apoptosis in human RPMI7951 cells expressing p53 mutant assessed as PARP cleavage at 0.5 uM after 24 hrs by western blot analysis; assay type: functional, cell-based
B16 [29] = test: Antitumor activity against mouse B16 cells xenografted in ICR mouse assessed as decrease in tumor growth administered via interavenous; assay type: functional, cell-based
How it was run: (§7)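 Female ICR mice, seven weeks old, inoculated s.c. in the footpad with 1 × 10^6 B16 cells in 20 µl PBS. Once tumors reached a mean diameter of 4-7 mm (day 0), mice were randomized into groups of three and dosed i.v. at 0, 2, 4 mg/kg. Two perpendicular tumor diameters and body weight were taken at least 3 times weekly. T/C% was calculated from relative tumor volume; body weight is expressed as % of day 0. Statistics by t-test.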

B16 [30] = test: Induction of apoptosis in mouse B16 cells at 0.5 uM after 24 hrs by FITC-annexin V/PI staining based fluorescence microscopy; assay type: functional, cell-based
How it was run: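 B16 cells were seeded on coverslips at 3 × 10^5 per well, allowed to attach for 24 h, then exposed to 0.5 µM for 24 h. After PBS washes, cells were stained with annexin V-FITC and PI (plus Hoechst33258) for at least 15 min at RT in the dark and viewed by fluorescence microscopy.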

Mus musculus = test: Toxicity in ICR mouse xenografted with mouse B16 cells assessed as change in body weight at 2 to 4 mg/kg, iv; assay type: organism-based; settings: in vivo; how it was run: as §7
A-375 [31] = test: Cytotoxicity against human A375 cells expressing p53 wild type assessed as colony formation at 0.5 uM after 10 days by SRB assay; assay type: functional, cell-based
How it was run: (§8)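 Cells were seeded at 100 per well and treated from the second day. Medium containing 0.5 µM agent was renewed every 3 days. After 10 days of treatment, colonies were stained with SRB and photographed. Three independent experiments.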

RPMI-7951 [32] = test: Cytotoxicity against human RPMI7951 expressing p53 mutant cells assessed as colony formation at 0.5 uM after 10 days by SRB assay; assay type: functional, cell-based; how it was run: as §8

## COc1cc2c(cc1OCCCOc1cc(OC)c(OC)c(OC)c1)N=C[C@@H]1CCCN1C2=O
A-375 [1]
  Activity: Active
A-375 [2]
  Activity: Active
A-375 [3]
  Activity: Active
A-375 [4]
  Activity: Active
A-375 [5]
  viability at 1 µM: 69.7%
[6]
  viability at 1 µM: 59.5%
MCF7
  viability at 1 µM: 51.7%
A549
  viability at 1 µM: 88.7%
[7]
  viability at 1 µM: 71.9%
[8]
  viability at 24 h, 1 µM: 97.3%

## COc1cc2c(cc1OCCCCOc1cc(OC)c(OC)c(OC)c1)N=C[C@@H]1CCCN1C2=O
A-375 [9]
  Activity: Active
A-375 [10]
  Activity: Active
A-375 [11]
  Activity: Active
A-375 [12]
  Activity: Active
A-375 [13]
  inhibition: Active
A-375 [14]
  Activity: 47.9%
A-375 [15]
  Activity: 4.8%
A-375 [16]
  Activity: 32.6%
A-375 [17]
  Activity: 15.8%
A-375 [1]
  Activity: Active
A-375 [2]
  Activity: Active
A-375 [3]
  Activity: Active
A-375 [4]
  Activity: Active
A-375 [18]
  Activity: tde
A-375 [19]
  Activity: tde
A-375 [20]
  Activity: tde
A-375 [21]
  Activity: Active
A-375 [22]
  Activity: Active
A-375 [23]
  Activity: inactive
A-375 [24]
  Activity: Active
RPMI-7951 [25]
  Activity: Active
RPMI-7951 [26]
  Activity: Active
RPMI-7951 [27]
  Activity: Active
RPMI-7951 [28]
  Activity: Active
B16 [29]
  inhibition: Dose-dependent effect
B16 [30]
  Activity: Active
Mus musculus
  Activity: Non-toxic
A-375 [5]
  viability at 1 µM: 37.4%
[6]
  viability at 1 µM: 62.3%
MCF7
  viability at 1 µM: 55.3%
A549
  viability at 1 µM: 77.9%
[7]
  viability at 1 µM: 73%
[8]
  viability at 24 h, 1 µM: 109%
A-375 [31]
  inhibition: Active
RPMI-7951 [32]
  inhibition: Active
